Results: ChEMBL document CHEMBL5356993, “Novel pyrazolo[3,4-d]pyrimidine derivatives: design, synthesis, anticancer evaluation, VEGFR-2 inhibition, and antiangiogenic activity” (RSC Med Chem, 2023)

Key:
Assay type in all cases: functional
Settings in all cases: read-out: GI
SW-620 = assay: Antiproliferative activity against human SW620 cells assessed as cell growth inhibition at 10 uM incubated for 48 hrs by SRB assay relative to control
Method in brief: (§1)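 Cells pre-incubated 24 h at 37°C, 5% CO2, then exposed to compound (DMSO stock diluted in medium with 50 µg/mL gentamicin) for 48 h. Adherent cells fixed with cold TCA (final 10%, 60 min, 4°C); suspension cells fixed with 16% TCA final. Stained with 0.4% SRB in 1% acetic acid for 10 min, dye solubilized in 10 mM Trizma base, absorbance read at 515 nm. Growth calculated against time-zero and untreated control plates.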

RPMI-8226 = assay: Antiproliferative activity against human RPMI-8226 cells assessed as cell growth inhibition at 10 uM incubated for 48 hrs by SRB assay relative to control
MDA-MB-468 = assay: Antiproliferative activity against human MDA-MB-468 cells assessed as cell growth inhibition at 10 uM incubated for 48 hrs by SRB assay relative to control
LOX IMVI = assay: Antiproliferative activity against human LOX IMVI cells assessed as cell growth inhibition at 10 uM incubated for 48 hrs by SRB assay relative to control
NCI/ADR-RES = assay: Antiproliferative activity against human NCI-ADR-RES cells assessed as cell growth inhibition at 10 uM incubated for 48 hrs by SRB assay relative to control
IGROV-1 = assay: Antiproliferative activity against human IGROV-1 cells assessed as cell growth inhibition at 10 uM incubated for 48 hrs by SRB assay relative to control
MDA-MB-435 = assay: Antiproliferative activity against human MDA-MB-435 cells assessed as cell growth inhibition at 10 uM incubated for 48 hrs by SRB assay relative to control
A549 = assay: Antiproliferative activity against human A549 cells assessed as cell growth inhibition at 10 uM incubated for 48 hrs by SRB assay relative to control
OVCAR-5 = assay: Antiproliferative activity against human OVCAR-5 cells assessed as cell growth inhibition at 10 uM incubated for 48 hrs by SRB assay relative to control
Method in brief: (§2)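 Cells plated in 96-well plates at […] cells/well and preincubated 24 h at 37 °C, 5% CO2. Time-zero plates were TCA-fixed. Compound was diluted in medium with 50 µg/mL gentamicin and cells exposed for 48 h. Adherent cells fixed with 10% final TCA; suspension cells with 16% final TCA. Plates stained with 0.4% SRB in 1% acetic acid, dye solubilized in 10 mM Trizma, absorbance read at 515 nm. Percent growth calculated against time-zero and control.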

HOP-92 = assay: Antiproliferative activity against human HOP-92 cells assessed as cell growth inhibition at 10 uM incubated for 48 hrs by SRB assay relative to control; method in brief: as §2
HL-60(TB) = assay: Antiproliferative activity against human HL-60(TB) cells assessed as cell growth inhibition at 10 uM incubated for 48 hrs by SRB assay relative to control
Method in brief: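 Cells were plated at […] cells/well and preincubated 24 h at 37°C, 5% CO2, with time-zero plates TCA-fixed. Compound was diluted from DMSO stock in medium with 50 µg/mL gentamicin, then exposed for 48 h. Settled suspension cells were fixed with 80% TCA (final 16%), stained with 0.4% SRB and solubilized in 10 mM Trizma, A515. Growth was taken relative to Tz and control.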

SK-MEL-2 = assay: Antiproliferative activity against human SK-MEL-2 cells assessed as cell growth inhibition at 10 uM incubated for 48 hrs by SRB assay relative to control; method in brief: as §2
SF-268 = assay: Antiproliferative activity against human SF-268 cells assessed as cell growth inhibition at 10 uM incubated for 48 hrs by SRB assay relative to control
SF-295 = assay: Antiproliferative activity against human SF-295 cells assessed as cell growth inhibition at 10 uM incubated for 48 hrs by SRB assay relative to control; method in brief: as §2
SK-MEL-28 = assay: Antiproliferative activity against human SK-MEL-28 cells assessed as cell growth inhibition at 10 uM incubated for 48 hrs by SRB assay relative to control; method in brief: as §2
CAKI-1 = assay: Antiproliferative activity against human CAKI-1 cells assessed as cell growth inhibition at 10 uM incubated for 48 hrs by SRB assay relative to control
UACC-62 = assay: Antiproliferative activity against human UACC-62 cells assessed as cell growth inhibition at 10 uM incubated for 48 hrs by SRB assay relative to control; method in brief: as §1
NCI-H322M = assay: Antiproliferative activity against human NCI-H322M cells assessed as cell growth inhibition at 10 uM incubated for 48 hrs by SRB assay relative to control
Malme-3M = assay: Antiproliferative activity against human Malme-3M cells assessed as cell growth inhibition at 10 uM incubated for 48 hrs by SRB assay relative to control
OVCAR-8 = assay: Antiproliferative activity against human OVCAR-8 cells assessed as cell growth inhibition at 10 uM incubated for 48 hrs by SRB assay relative to control
KM12 = assay: Antiproliferative activity against human KM12 cells assessed as cell growth inhibition at 10 uM incubated for 48 hrs by SRB assay relative to control; method in brief: as §2
A498 = assay: Antiproliferative activity against human A498 cells assessed as cell growth inhibition at 10 uM incubated for 48 hrs by SRB assay relative to control; method in brief: as §2
HOP-62 = assay: Antiproliferative activity against human HOP-62 cells assessed as cell growth inhibition at 10 uM incubated for 48 hrs by SRB assay relative to control
PC-3 = assay: Antiproliferative activity against human PC-3 cells assessed as cell growth inhibition at 10 uM incubated for 48 hrs by SRB assay relative to control
OVCAR-3 = assay: Antiproliferative activity against human OVCAR-3 cells assessed as cell growth inhibition at 10 uM incubated for 48 hrs by SRB assay relative to control; method in brief: as §2
DU-145 = assay: Antiproliferative activity against human DU-145 cells assessed as cell growth inhibition at 10 uM incubated for 48 hrs by SRB assay relative to control
COLO 205 = assay: Antiproliferative activity against human COLO 205 cells assessed as cell growth inhibition at 10 uM incubated for 48 hrs by SRB assay relative to control
ACHN = assay: Antiproliferative activity against human ACHN cells assessed as cell growth inhibition at 10 uM incubated for 48 hrs by SRB assay relative to control
HCT-116 = assay: Antiproliferative activity against human HCT-116 cells assessed as cell growth inhibition at 10 uM incubated for 48 hrs by SRB assay relative to control
TK-10 = assay: Antiproliferative activity against human TK-10 cells assessed as cell growth inhibition at 10 uM incubated for 48 hrs by SRB assay relative to control; method in brief: as §1
SK-OV-3 = assay: Antiproliferative activity against human SK-OV-3 cells assessed as cell growth inhibition at 10 uM incubated for 48 hrs by SRB assay relative to control; method in brief: as §2
HCT-15 = assay: Antiproliferative activity against human HCT-15 cells assessed as cell growth inhibition at 10 uM incubated for 48 hrs by SRB assay relative to control

Row | Structure (SMILES) | inhibition of growth at 10 µM (SW-620) [%] | inhibition of growth at 10 µM (RPMI-8226) [%] | inhibition of growth at 10 µM (MDA-MB-468) [%] | inhibition of growth at 10 µM (LOX IMVI) [%] | inhibition of growth at 10 µM (NCI/ADR-RES) [%] | inhibition of growth at 10 µM (IGROV-1) [%] | inhibition of growth at 10 µM (MDA-MB-435) [%] | inhibition of growth at 10 µM (A549) [%] | inhibition of growth at 10 µM (OVCAR-5) [%] | inhibition of growth at 10 µM (HOP-92) [%] | inhibition of growth at 10 µM (HL-60(TB)) [%] | inhibition of growth at 10 µM (SK-MEL-2) [%] | inhibition of growth at 10 µM (SF-268) [%] | inhibition of growth at 10 µM (SF-295) [%] | inhibition of growth at 10 µM (SK-MEL-28) [%] | inhibition of growth at 10 µM (CAKI-1) [%] | inhibition of growth at 10 µM (UACC-62) [%] | inhibition of growth at 10 µM (NCI-H322M) [%] | inhibition of growth at 10 µM (Malme-3M) [%] | inhibition of growth at 10 µM (OVCAR-8) [%] | further results
1 | Cc1nc2c(cnn2-c2ccccc2)c(=O)n1-c1ccc(N)cc1 | < 15 | 48.2 | 62.4 | 18.5 | < 15 | 15 | 22.9 | < 15 | < 15 | < 15 | < 15 | 17.8 | 17.4 | 27.1 | < 15 | 31.7 | 34.5 | < 15 | 17.8 | < 15 | inhibition of growth at 10 µM (KM12): < 15%; inhibition of growth at 10 µM (A498): 16.8%; inhibition of growth at 10 µM (HOP-62): 16.2%; inhibition of growth at 10 µM (PC-3): 18%; inhibition of growth at 10 µM (OVCAR-3): < 15%; inhibition of growth at 10 µM (DU-145): 17.3%; inhibition of growth at 10 µM (COLO 205): < 15%; inhibition of growth at 10 µM (ACHN): 27.1%; inhibition of growth at 10 µM (HCT-116): 25.9%; inhibition of growth at 10 µM (TK-10): 21.8%; inhibition of growth at 10 µM (SK-OV-3): < 15%; inhibition of growth at 10 µM (HCT-15): < 15%
2 | CC(=O)Nc1ccc(-n2c(C)nc3c(cnn3-c3ccccc3)c2=O)cc1 | < 15 | 47.5 | < 15 | 21.1 | < 15 | < 15 | 21.1 | < 15 | < 15 | 17 | 28.3 | 24.3 | < 15 | 36.5 | < 15 | 31.1 | 38.3 | < 15 | 22.3 | 20 | inhibition of growth at 10 µM (KM12): < 15%; inhibition of growth at 10 µM (A498): 16.1%; inhibition of growth at 10 µM (HOP-62): < 15%; inhibition of growth at 10 µM (PC-3): 30.3%; inhibition of growth at 10 µM (OVCAR-3): < 15%; inhibition of growth at 10 µM (DU-145): 17.8%; inhibition of growth at 10 µM (COLO 205): < 15%; inhibition of growth at 10 µM (ACHN): 29.8%; inhibition of growth at 10 µM (HCT-116): 28.9%; inhibition of growth at 10 µM (TK-10): 20.4%; inhibition of growth at 10 µM (SK-OV-3): < 15%; inhibition of growth at 10 µM (HCT-15): 15.1%
3 | COc1ccc(/C=C/C(=O)c2ccc(-n3c(C)nc4c(cnn4-c4ccccc4)c3=O)cc2)cc1 | 24.9 | > 100 | 88.7 | 56 | 37.6 | < 15 | 88.8 | < 15 | < 15 | < 15 | 55.3 | 29.4 | < 15 | 34.5 | < 15 | 25 | 50 | < 15 | 39.5 | 16.6 | inhibition of growth at 10 µM (KM12): 68.4%; inhibition of growth at 10 µM (A498): < 15%; inhibition of growth at 10 µM (HOP-62): 19.5%; inhibition of growth at 10 µM (PC-3): 34.9%; inhibition of growth at 10 µM (OVCAR-3): 39%; inhibition of growth at 10 µM (DU-145): 16.8%; inhibition of growth at 10 µM (COLO 205): < 15%; inhibition of growth at 10 µM (ACHN): 29%; inhibition of growth at 10 µM (HCT-116): 90.3%; inhibition of growth at 10 µM (TK-10): < 15%; inhibition of growth at 10 µM (SK-OV-3): < 15%; inhibition of growth at 10 µM (HCT-15): 46.5%
4 | Cc1nc2c(cnn2-c2ccccc2)c(=O)n1-c1ccc(N2C(=O)C=CC2=O)cc1 | < 15 | < 15 | 18.6 | < 15 | < 15 | < 15 | < 15 | < 15 | < 15 | < 15 | < 15 | < 15 | < 15 | < 15 | < 15 | < 15 | < 15 | < 15 | < 15 | < 15 | inhibition of growth at 10 µM (KM12): < 15%; inhibition of growth at 10 µM (A498): < 15%; inhibition of growth at 10 µM (HOP-62): < 15%; inhibition of growth at 10 µM (PC-3): < 15%; inhibition of growth at 10 µM (OVCAR-3): < 15%; inhibition of growth at 10 µM (DU-145): < 15%; inhibition of growth at 10 µM (COLO 205): < 15%; inhibition of growth at 10 µM (ACHN): < 15%; inhibition of growth at 10 µM (HCT-116): < 15%; inhibition of growth at 10 µM (TK-10): < 15%; inhibition of growth at 10 µM (SK-OV-3): < 15%; inhibition of growth at 10 µM (HCT-15): < 15%
5 | Cc1nc2c(cnn2-c2ccccc2)c(=O)n1-c1ccc(N2C(=O)c3ccccc3C2=O)cc1 | < 15 | < 15 | < 15 | < 15 | < 15 | < 15 | < 15 | < 15 | < 15 | < 15 | < 15 | < 15 | < 15 | < 15 | < 15 | < 15 | < 15 | < 15 | < 15 | < 15 | inhibition of growth at 10 µM (KM12): < 15%; inhibition of growth at 10 µM (A498): < 15%; inhibition of growth at 10 µM (HOP-62): < 15%; inhibition of growth at 10 µM (PC-3): < 15%; inhibition of growth at 10 µM (OVCAR-3): < 15%; inhibition of growth at 10 µM (DU-145): < 15%; inhibition of growth at 10 µM (COLO 205): < 15%; inhibition of growth at 10 µM (ACHN): < 15%; inhibition of growth at 10 µM (HCT-116): < 15%; inhibition of growth at 10 µM (TK-10): < 15%; inhibition of growth at 10 µM (SK-OV-3): < 15%; inhibition of growth at 10 µM (HCT-15): < 15%
